Assay results collected from several papers.
Each line is one published result; the experiments were not run side by side.
CDK16: Cyclin-dependent kinase 16 (CDK16, Homo sapiens, UniProt Q00536)
CDK16 with cyclin Y: Cyclin-dependent kinase 16, with cyclin Y (CDK16, Homo sapiens, UniProt Q00536)

`c1ccc(CNc2nc(N3CCOc4ccccc43)nc3c2CCCC3)cc1` has an inhibition of 2.9% (CDK16; target engagement in cells; inhibitor; chemoproteomics; 20 mM).
With `Nc1cnc(N2CCc3cc(S(=O)(=O)Nc4c(F)cc(Cl)cc4F)cc(N4CCCC4=O)c32)nc1` the remaining binding was 98% (CDK16; cell-free assay; competition with immobilised ligand; 1 µM).
The inhibition of `CS(=O)(=O)Nc1cccc(-c2csc(NC(=O)CSc3nc4nccnc4c(=O)n3CCc3ccccc3)n2)c1` is reported as -1% (CDK16 with cyclin Y; enzyme activity; inhibitor; 10 µM).
`Nc1ncnc2occ(-c3ccc(NC(=O)Nc4cc(C(F)(F)F)ccc4F)cc3)c12` has a remaining signal of 0.15% (CDK16; cell-free assay; inhibitor; 20 µM).
The inhibition of `CCCCNc1ncc2c(-c3ccc(F)cc3)nn(C[C@H]3CC[C@H](N)CC3)c2n1` is reported as 38.5% (CDK16; target engagement in cells; inhibitor; chemoproteomics; 20 mM).
`Cc1ccc(C(=O)Nc2ccc(CN3CCN(C)CC3)c(C(F)(F)F)c2)cc1C#Cc1cnc2cccnn12` has a remaining activity of 77% (CDK16; enzyme activity; inhibitor; 23.5 nM).
With `Cn1c2c(c3ccccc31)C(C#N)C(C)(C)NC2=O` (stereo not drawn) the ΔTm was 0.2 °C (CDK16; thermal stability; DSF; 10 µM).
`CC(C)(C)c1nc2c(s1)c1nc(N)ncc1c1ccc(NS(=O)(=O)c3c(F)cccc3F)c(F)c12` gave a remaining activity of 87% (CDK16 with cyclin Y; enzyme activity; inhibitor; radiometric; 1 µM).
The ΔTm of `N#CC1c2c([nH]c3c(Cl)c(Cl)ccc23)C(=O)NC12CCCCC2` (racemic) is reported as 0.9 °C (CDK16; thermal stability; DSF; 10 µM).
`CCCOc1ccc([C@H]2[C@H](C(=O)O)[C@@H](c3ccc4c(c3)OCO4)CN2CC(=O)Nc2c(CC)cccc2CC)cc1` gave a remaining binding of 77% (CDK16; cell-free assay; competition with immobilised ligand; 1 µM).
`Cn1c2c(Cl)c(Cl)ccc2c2cn[nH]c(=O)c21` has a ΔTm of 0.8 °C (CDK16; thermal stability; DSF; 10 µM).
`O=C(O)c1cc(-c2ccc(C3CCNCC3)cc2)c2ccc(-c3ccc(C(F)(F)F)cc3)cc2c1` gave a remaining binding of 100% (CDK16; cell-free assay; competition with immobilised ligand; 1 µM).
